Tests used:
[1] = serum peptide content by GLP-1R and GcgR cAMP bioassay; assay type: in vivo, mouse; conditions: 10 nmol/kg SC QD 7 d
Method in brief: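 On day 7 they got a final dose and serum was taken at 0, 2, 6 or 16 h (n=4/timepoint). Apparent serum peptide concentration was estimated from cAMP accumulation in CHO K1 cells stably expressing human GLP1R or GcgR, by potency comparison.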

[2] = system: non-cirrhotic, non-alcoholic steatohepatitis patients; conditions: cited from earlier work
[3] = system: C57BL/6J mice fed AMLN diet; experiment: sub-chronic dosing in C57Bl/6J AMLN NASH model; assay type: in vivo, mouse; conditions: for weight loss from baseline: Cotadutide 10, Liraglutide 40 nmol/kg SC, OCA 70 μmol/kg PO, QD 6 weeks; for food intake within the first 4 days: same doses; for animals with reduced fibrosis / animals with reduced fibrosis (number of group): n=12; for mice in which NAS was reduced: vehicle controls 8%
Method in brief: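 Male C57BL/6J mice, about 6 weeks old, were fed AMLN diet for 29 weeks (chow controls) before dosing for 6 weeks, n=12/group. Dosing: peptides SC once daily just before lights off; OCA oral. Every mouse got both an SC vehicle (phosphate/propylene glycol/PS-80, pH 7.5) and an oral vehicle (0.5% CMC). Body weight was recorded daily. ipGTT on day 28 after 4 h fast (1.5 g/kg glucose). Terminal blood and liver collected on day 42.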

[4] = system: DIO GLP-1R knock-out (KO) mice; experiment: two-week treatment of DIO GLP-1R KO mice; assay type: in vivo, mouse
Method in brief: (§1)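 Mice were made obese on diet for 8 weeks, then moved to 45% high-fat diet for 2 weeks. Body weight was tracked as % change, with cumulative food intake over days 1–4. Blood and tissues were taken 20 h after the final dose.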

[5] = system: primary mouse hepatocytes; experiment: mRNA levels in primary mouse hepatocytes; assay type: cell-based; conditions: 1, 10, 100 nM, 4h
Method in brief: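 Primary mouse hepatocytes were exposed to test compound at 1, 10 or 100 nM for 4 h, and G6pc, Pck1 and Ppargc1a mRNA were measured. For Ppargc1a, the 100 nM condition was also combined with PKA inhibitor H89 at 10 μM. For G6pc and Pck1, it was combined with H89 at 2.5, 5 or 10 μM. n=3 biologically independent samples; one-way ANOVA with Dunnett post-hoc.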

ob/ob AMLN NASH mice = experiment: sub-chronic dosing in ob/ob AMLN NASH model; assay type: in vivo, mouse
[6] = system: C57BL6J diet-induced NASH model; experiment: six-week treatment of NASH C57Bl6/J mice; assay type: in vivo, mouse
C57Bl/6J DIO male mice = experiment: hyperglycemic clamp and stable isotope infusions in DIO C57Bl6J; assay type: in vivo, mouse
Method in brief: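 Twenty-week-old male C57Bl/6J DIO mice were kept on a shifted light cycle (lights on midnight to noon). Arterial and venous catheters were placed 5 days before a hyperglycemic clamp with […] glucose and water tracing.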

[7] = system: primary human hepatocytes from normal or NASH donors; experiment: PPARGC1A mRNA in primary human hepatocytes; assay type: cell-based; conditions: 100 nM, 4 h; healthy and NASH donors
Method in brief: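 Primary hepatocytes from normal or NASH human donors, exposed to test compound at 100 nM for 4 h; PPARGC1A transcript measured. n=3 biologically independent samples per group.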

[8] = system: mouse primary hepatocytes; experiment: mitophagosomes by live cell confocal microscopy; assay type: cell-based; conditions: 100 nM, 2h
Method in brief: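 Primary mouse hepatocytes were kept 1 h at 37°C/5% CO2, then 4 h in fresh isolation medium, then moved to serum-free low-glucose DMEM (10 mM lactate, 2 mM glutamine, 5 mM HEPES, 10 nM dexamethasone). Cells were used 18–24 h post-plating and given 100 nM test compound for 2 h. Live cells were stained with Mitotracker green plus Lysotracker deep red and imaged by confocal microscopy. Mitophagosomes were scored as Lysotracker puncta containing Mitotracker signal.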

[9] = system: primary murine hepatocytes; experiment: de novo lipogenesis, 3H-acetate lipid incorporation; assay type: cell-based, mouse; conditions: 100 nM; vs vehicle-treated controls
Method in brief: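 Primary murine hepatocytes treated ex vivo with test compound at 100 nM. De novo lipogenesis was measured as ³H-acetate incorporation into lipid: lipids were extracted, and ³H in the lower phase was counted by scintillation. Values are relative to vehicle-treated controls. n=3–6 per treatment, n=9 vehicle.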

[10] = system: primary mouse hepatocytes; experiment: mitochondrial oxygen consumption; assay type: cell-based
Method in brief: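 Seahorse XFe96 run on primary mouse hepatocytes at 7500 cells/well, recovered overnight, then treated 4 h with 100 nM test compound. Assay medium: DMEM with 5 mM glucose, 4 mM L-glutamine, 2 mM pyruvate, pH 7.4; 30 min CO₂-free preincubation. Stress test used 1 μM oligomycin, 0.5 μM FCCP and 5 μM antimycin A. Basal and maximal OCR normalized to citrate synthase activity. n=3; substrate oxidation n=2.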

[11] = system: DIO C57Bl/6J Wild-type (WT) mice; experiment: two-week treatment of DIO GLP-1R WT mice; assay type: in vivo, mouse
Method in brief: as §1

[12] = system: C57Bl/6J diet induced obese (DIO) male mice; experiment: time course study in DIO C57Bl/6J mice, 7 days dosing; assay type: in vivo, mouse
Method in brief: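 On day 7 they were euthanized at time 0, or at 2, 6 or 16 h after a final dose (n=4/group/timepoint). Body weight was tracked as % change from baseline; blood glucose was measured.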

Q: For `CCCCCCCCCCCCCCCC(=O)N[C@@H](CCC(=O)NCCCC[C@H](NC(=O)[C@H](C)NC(=O)[C@H](C)NC(=O)[C@H](CCC(N)=O)NC(=O)CNC(=O)[C@H](CCC(=O)O)NC(=O)[C@H](CC(C)C)NC(=O)[C@H](Cc1ccc(O)cc1)NC(=O)[C@H](CO)NC(=O)[C@H](CO)NC(=O)[C@@H](NC(=O)[C@H](CC(=O)O)NC(=O)[C@H](CO)NC(=O)[C@@H](NC(=O)[C@H](Cc1ccccc1)NC(=O)[C@@H](NC(=O)CNC(=O)[C@H](CCC(=O)O)NC(=O)[C@H](C)NC(=O)[C@@H](N)Cc1cnc[nH]1)[C@@H](C)O)[C@@H](C)O)C(C)C)C(=O)N[C@@H](CCC(=O)O)C(=O)N[C@@H](Cc1ccccc1)C(=O)N[C@H](C(=O)N[C@@H](C)C(=O)N[C@@H](Cc1c[nH]c2ccccc12)C(=O)N[C@@H](CC(C)C)C(=O)N[C@H](C(=O)N[C@@H](CCCNC(=N)N)C(=O)NCC(=O)N[C@@H](CCCNC(=N)N)C(=O)NCC(=O)O)C(C)C)[C@@H](C)CC)C(=O)O` [Liraglutide, reference compound], which “pharmacokinetics compared with Cotadutide, in words” value [1] is on record?
A: Its value is “longer bioavailability”.

Q: For `CC[C@H]1[C@@H](O)[C@@H]2[C@H](CC[C@]3(C)[C@@H]([C@H](C)CCC(=O)O)CC[C@@H]23)[C@@]2(C)CC[C@@H](O)C[C@@H]12` [OCA, Obeticholic acid, reference compound], which “patients with a reduction in NAS” value ([2]; placebo 12%) is on record?
A: The value was 20%.

Q: And the “patients with reduction in fibrosis stage” value ([2]; placebo 17%)?
A: Its value is 35%.

Q: And the “weight loss from baseline” value [3]?
A: Its value is ~ 3%.

Q: And the “plasma insulin at 15 min during the GTT” value ([3]; after 4 weeks of dosing)?
A: Its value is “no effect”.

Q: What about the “food intake within the first 4 days” value [3] of the same compound?
A: Its value is “no effect”.

Q: And the “animals with reduced fibrosis” value ([3]; terminal vs pre-study biopsy)?
A: The value was 8.3%.

Q: What about the “animals with reduced fibrosis (number of group)” value ([3]; terminal vs pre-study biopsy) of the same compound?
A: Its value is 1/12.

Q: And the liver mass ([3]; terminal, vs vehicle)?
A: The liver mass was “only reducing liver mass”.

Q: And the “mice in which NAS was reduced” value [3]?
A: Its value is 75%.

Q: What about the “steatosis and inflammation scores and overall NAS, responders” value ([3]; vs vehicle) of the same compound?
A: Its value is “significantly more animals with lower steatosis and inflammation scores and overall NAS”.

Q: Which results are given for Cotadutide?
A: body weight ([4]; 10 nmol/kg SC QD 14 d (Liraglutide+g1437 5+5 nmol/kg)): not observed; food intake ([4]; first 4 days of dosing): but not in KO mice; G6pc and Pck1 mRNA [5]: induced; Ppargc1a mRNA [5]: equally increased; weight loss from baseline (ob/ob AMLN NASH mice; Cotadutide 30 nmol/kg, Liraglutide 40 nmol/kg SC QD 6 weeks): 7-8%; plasma C3M and P4NP7S (ob/ob AMLN NASH mice; ELISA): only reduced in Cotadutide-treated mice; resolution of fibrosis, mice (ob/ob AMLN NASH mice; n=7): resolved in all but one; lowering of collagen staining (Col1a1) (ob/ob AMLN NASH mice; not statistically significant): ~ 17%; hepatic transcript levels of Col1a1, Col3a1, Timp1, Ccl2, and Cd68 (ob/ob AMLN NASH mice; relative to AMLN vehicle): significantly reduced; hepatic transcript levels of Mmp9, Il-1b and Tnf (ob/ob AMLN NASH mice; relative to AMLN vehicle): uniquely reducing; CD68 scoring (immune cell infiltration) (ob/ob AMLN NASH mice; terminal): only reduced by Cotadutide treatment; NAS (ob/ob AMLN NASH mice; terminal): reduced; fibrosis stage (ob/ob AMLN NASH mice; terminal): improved only by Cotadutide treatment; hepatic lipid content (ob/ob AMLN NASH mice; terminal): more significant reduction in hepatic lipid content compared to Liraglutide and diet-switch; liver mass (ob/ob AMLN NASH mice; terminal): similarly reduced; liver αSMA, PSR and hydroxyproline (ob/ob AMLN NASH mice; terminal): lowered; plasma ALT (ob/ob AMLN NASH mice; terminal): lowered; hepatic Ppargc1a mRNA (ob/ob AMLN NASH mice; terminal, about 16h post last dose): restored mRNA levels to those of LFD control; hepatic DAGs and ceramides (ob/ob AMLN NASH mice; vs vehicle): only Cotadutide additionally reduced DAGs and ceramides; body weight ([6]; 10 nmol/kg SC QD 42 d): reduced body weight similarly to Liraglutide+g1437, but more than either Liraglutide or g1437 alone; glucose excursion in pyruvate tolerance test ([6]; day 14, pyruvate 2g/kg): lower glucose excursion; plasma alanine aminotransferase (ALT) ([6]; end of study): significantly reduced; hepatic glycogen ([6]; terminal): elevated only with Cotadutide treatment; liver triglycerides ([6]; terminal): reduced; fasted insulin ([6]; vs vehicle, Liraglutide and Liraglutide+g1437): lower; de novo lipogenesis during the clamp (palmitate and glyceride synthesis) (C57Bl/6J DIO male mice; 10 nmol/kg SC QD 7 d): reduced; glycogen synthesis stimulated by hyperglycemia (C57Bl/6J DIO male mice; 10 nmol/kg SC QD 7 d): intact; hepatic (endogenous) glucose production during hyperglycemia (C57Bl/6J DIO male mice; 10 nmol/kg SC QD 7 d): suppressed; core hepatic glycogen (C57Bl/6J DIO male mice; 10 nmol/kg SC QD 7 d, fasted): lower core glycogen levels; basal glucose production (C57Bl/6J DIO male mice; fasted, basal state): increased basal glucose production; PPARGC1A transcript levels [7]: significantly increased; mitochondrial number [8]: without altering mitochondrial number; mitophagosomes (mitochondria within lysosomes) ([8]; vs vehicle): Increased number; de novo lipid synthesis [9]: reduce de novo lipid synthesis; fuel preference ([10]; ex vivo treatment): no effect; basal and maximal respiration rates ([10]; healthy mouse primary hepatocytes, 100 nM, 4h): increased basal and maximal respiration rates; basal and maximal respiratory rates (OCR) ([10]; hepatocytes from ob/ob NASH mice, 100 nM, 4h ex vivo): restored; weight loss from baseline [3]: ~ 8%; glucose tolerance (ipGTT) ([3]; after 4 weeks of dosing): significantly improved by Cotadutide more so than Liraglutide or OCA; plasma insulin at 15 min during the GTT ([3]; after 4 weeks of dosing): increased; food intake within the first 4 days [3]: reduced food intake; hepatic glycogen ([3]; terminal): increase in hepatic glycogen; animals with worsened fibrosis ([3]; terminal vs pre-study biopsy): no animals had worsened fibrosis; animals with reduced fibrosis ([3]; terminal vs pre-study biopsy): 25%; animals with reduced fibrosis (number of group) ([3]; terminal vs pre-study biopsy): 3/12; liver mass ([3]; terminal, vs vehicle): unchanged liver mass; plasma ALT ([3]; terminal, vs vehicle): reduced ALT levels; mice in which NAS was reduced [3]: 83%; steatosis and inflammation scores and overall NAS, responders ([3]; vs vehicle): significantly more animals with lower steatosis and inflammation scores and overall NAS; serum concentration at 16h [1]: undetectable; time of highest serum concentration ([1]; sampled 0, 2, 6, 16 h after final dose): highest at 2h and 6h; body weight ([11]; 10 nmol/kg SC QD 14 d (Liraglutide+g1437 5+5 nmol/kg), vs vehicle): significantly reduced; liver lipid content ([11]; 10 nmol/kg SC QD 14 d, terminal): to a greater degree than Liraglutide alone; food intake ([11]; 10 nmol/kg SC QD, first 4 days of dosing): significantly reduced; fasting glucose ([11]; 10 nmol/kg SC QD, vs vehicle): lowered; liver glycogen ([12]; 0-16 h after final dose): rapidly depleted by 6h post Cotadutide but rebounded to normal at 16h; body weight ([12]; 10 nmol/kg SC QD 7 d, vs vehicle): significant weight loss; blood glucose ([12]; smaller study vehicle vs Cotadutide, 2h and 6h post dose): significantly lowered
